Measurements published in ChEMBL document CHEMBL1671716, “Antimicrobial susceptibility patterns for recent clinical isolates of anaerobic bacteria in South Korea” (2010).
≈ marks a conversion by molar mass, not a printed value.

Assays:
Bacteroides fragilis [1] = test: Antimicrobial activity against Bacteroides fragilis after 48 hrs by agar dilution method; assay type: functional
Outline: (§1)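 MICs on clinical anaerobe isolates by the CLSI agar dilution method. Inoculum of 10^5 CFU applied with a Steers replicator. Plates incubated 48 h at 37°C in an anaerobic chamber.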

[2] = tested on: Bacteroides thetaiotaomicron; test: Antimicrobial activity against Bacteroides thetaiotaomicron after 48 hrs by agar dilution method; assay type: functional; outline: as §1
Bacteroides caccae [3] = test: Antimicrobial activity against Bacteroides caccae after 48 hrs by agar dilution method; assay type: functional; outline: as §1
Bacteroides fragilis [4] = test: Antimicrobial activity against Bacteroides fragilis assessed as percent susceptible isolates after 48 hrs by agar dilution method; assay type: functional
Bacteroides fragilis [5] = test: Antimicrobial activity against Bacteroides fragilis assessed as percent resistant isolates after 48 hrs by agar dilution method; assay type: functional
Outline: (§2)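 CLSI agar dilution on recent Korean clinical anaerobe isolates. Inoculum 10^5 CFU per spot by replicator. Plates incubated in an anaerobic chamber at 37°C for 48 h. For piperacillin plus tazobactam, tazobactam was held constant at 4 μg/ml. Resistance and susceptibility rates derived from MICs.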

[6] = tested on: Bacteroides thetaiotaomicron; test: Antimicrobial activity against Bacteroides thetaiotaomicron assessed as percent resistant isolates after 48 hrs by agar dilution method; assay type: functional; outline: as §2
Bacteroides caccae [7] = test: Antimicrobial activity against Bacteroides caccae assessed as percent susceptible isolates after 48 hrs by agar dilution method; assay type: functional
Bacteroides caccae [8] = test: Antimicrobial activity against Bacteroides caccae assessed as percent resistant isolates after 48 hrs by agar dilution method; assay type: functional; outline: as §2
[9] = tested on: Parabacteroides distasonis; test: Antimicrobial activity against Bacteroides distasonis assessed as percent susceptible isolates after 48 hrs by agar dilution method; assay type: functional
Phocaeicola vulgatus = test: Antimicrobial activity against Bacteroides vulgatus assessed as percent susceptible isolates after 48 hrs by agar dilution method; assay type: functional
Bacteroides ovatus [10] = test: Antimicrobial activity against Bacteroides ovatus assessed as percent susceptible isolates after 48 hrs by agar dilution method; assay type: functional
Bacteroides ovatus [11] = test: Antimicrobial activity against Bacteroides ovatus assessed as percent resistant isolates after 48 hrs by agar dilution method; assay type: functional; outline: as §2
Prevotella bivia [12] = test: Antimicrobial activity against Prevotella bivia after 48 hrs by agar dilution method; assay type: functional
Outline: (§3)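 CLSI agar dilution (M11-A7); inoculum 10^5 CFU applied by replicator; plates incubated anaerobically 48 h at 37°C. For piperacillin-tazobactam, tazobactam held constant at 4 μg/ml.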

Prevotella buccae [13] = test: Antimicrobial activity against Prevotella buccae after 48 hrs by agar dilution method; assay type: functional; conditions: Segatella buccae; outline: as §3
Hoylesella oralis [14] = test: Antimicrobial activity against Prevotella oralis after 48 hrs by agar dilution method; assay type: functional; outline: as §3
Prevotella intermedia [15] = test: Antimicrobial activity against Prevotella intermedia assessed as percent susceptible isolates after 48 hrs by agar dilution method; assay type: functional; outline: as §3
Prevotella intermedia [16] = test: Antimicrobial activity against Prevotella intermedia assessed as percent resistant isolates after 48 hrs by agar dilution method; assay type: functional; outline: as §2
Prevotella bivia [17] = test: Antimicrobial activity against Prevotella bivia assessed as percent susceptible isolates after 48 hrs by agar dilution method; assay type: functional; outline: as §3
Prevotella bivia [18] = test: Antimicrobial activity against Prevotella bivia assessed as percent resistant isolates after 48 hrs by agar dilution method; assay type: functional; outline: as §2
Prevotella buccae [19] = test: Antimicrobial activity against Prevotella buccae assessed as percent susceptible isolates after 48 hrs by agar dilution method; assay type: functional, Segatella buccae; outline: as §3
Hoylesella oralis [20] = test: Antimicrobial activity against Prevotella oralis assessed as percent resistant isolates after 48 hrs by agar dilution method; assay type: functional; outline: as §2
Fusobacterium varium = test: Antimicrobial activity against Fusobacterium varium after 48 hrs by agar dilution method; assay type: functional; outline: as §3
Fusobacterium nucleatum = test: Antimicrobial activity against Fusobacterium nucleatum after 48 hrs by agar dilution method; assay type: functional; outline: as §3
Fusobacterium mortiferum = test: Antimicrobial activity against Fusobacterium mortiferum after 48 hrs by agar dilution method; assay type: functional; outline: as §3
[21] = tested on: Peptostreptococcus anaerobius; test: Antimicrobial activity against Peptostreptococcus anaerobius assessed as percent susceptible isolates after 48 hrs by agar dilution method; assay type: functional; outline: as §2
Parvimonas micra = test: Antimicrobial activity against Peptostreptococcus micros assessed as percent susceptible isolates after 48 hrs by agar dilution method; assay type: functional; outline: as §2
Anaerococcus prevotii [22] = test: Antimicrobial activity against Anaerococcus prevotii after 48 hrs by agar dilution method; assay type: functional; outline: as §1
Anaerococcus prevotii [23] = test: Antimicrobial activity against Anaerococcus prevotii assessed as percent resistant isolates after 48 hrs by agar dilution method; assay type: functional; outline: as §2
[24] = tested on: Peptoniphilus asaccharolyticus; test: Antimicrobial activity against Peptoniphilus asaccharolyticus after 48 hrs by agar dilution method; assay type: functional; outline: as §3
[25] = tested on: Peptoniphilus asaccharolyticus; test: Antimicrobial activity against Peptoniphilus asaccharolyticus assessed as percent susceptible isolates after 48 hrs by agar dilution method; assay type: functional; outline: as §3
[26] = tested on: Peptoniphilus asaccharolyticus; test: Antimicrobial activity against Peptoniphilus asaccharolyticus assessed as percent resistant isolates after 48 hrs by agar dilution method; assay type: functional; outline: as §2
Finegoldia magna [27] = test: Antimicrobial activity against Finegoldia magna after 48 hrs by agar dilution method; assay type: functional; outline: as §3
Finegoldia magna [28] = test: Antimicrobial activity against Finegoldia magna assessed as percent susceptible isolates after 48 hrs by agar dilution method; assay type: functional; outline: as §3
Finegoldia magna [29] = test: Antimicrobial activity against Finegoldia magna assessed as percent resistant isolates after 48 hrs by agar dilution method; assay type: functional; outline: as §2
Clostridioides difficile [30] = test: Antimicrobial activity against Clostridium difficile after 48 hrs by agar dilution method; assay type: functional
Clostridioides difficile [31] = test: Antimicrobial activity against Clostridium difficile assessed as percent susceptible isolates after 48 hrs by agar dilution method; assay type: functional
Clostridioides difficile [32] = test: Antimicrobial activity against Clostridium difficile assessed as percent resistant isolates after 48 hrs by agar dilution method; assay type: functional
Schaalia odontolytica = test: Antimicrobial activity against Actinomyces odontolyticus assessed as percent susceptible isolates after 48 hrs by agar dilution method; assay type: functional
Schaalia meyeri [33] = test: Antimicrobial activity against Actinomyces meyeri after 48 hrs by agar dilution method; assay type: functional; outline: as §1
Schaalia meyeri [34] = test: Antimicrobial activity against Actinomyces meyeri assessed as percent susceptible isolates after 48 hrs by agar dilution method; assay type: functional
Schaalia meyeri [35] = test: Antimicrobial activity against Actinomyces meyeri assessed as percent resistant isolates after 48 hrs by agar dilution method; assay type: functional; outline: as §2
Actinomyces naeslundii [36] = test: Antimicrobial activity against Actinomyces naeslundii after 48 hrs by agar dilution method; assay type: functional; outline: as §1
Actinomyces naeslundii [37] = test: Antimicrobial activity against Actinomyces naeslundii assessed as percent susceptible isolates after 48 hrs by agar dilution method; assay type: functional
Actinomyces naeslundii [38] = test: Antimicrobial activity against Actinomyces naeslundii assessed as percent resistant isolates after 48 hrs by agar dilution method; assay type: functional; outline: as §2
[39] = tested on: Bifidobacterium adolescentis; test: Antimicrobial activity against Bifidobacterium adolescentis after 48 hrs by agar dilution method; assay type: functional; outline: as §1
[40] = tested on: Bifidobacterium adolescentis; test: Antimicrobial activity against Bifidobacterium adolescentis assessed as percent susceptible isolates after 48 hrs by agar dilution method; assay type: functional
[41] = tested on: Bifidobacterium adolescentis; test: Antimicrobial activity against Bifidobacterium adolescentis assessed as percent resistant isolates after 48 hrs by agar dilution method; assay type: functional; outline: as §2
Bifidobacterium sp. = test: Antimicrobial activity against Bifidobacterium sp. assessed as percent resistant isolates after 48 hrs by agar dilution method; assay type: functional; outline: as §2
Eggerthella lenta = test: Antimicrobial activity against Eubacterium lentum assessed as percent resistant isolates after 48 hrs by agar dilution method; assay type: functional; outline: as §2
Eubacterium sp. = test: Antimicrobial activity against Eubacterium sp. after 48 hrs by agar dilution method; assay type: functional; outline: as §3

Compound: C[C@@H](O)[C@H]1C(=O)N2C(C(=O)O)=C(SCCNC=N)C[C@H]12 [IMIPENEM ANHYDROUS]
- MIC50 (Bacteroides fragilis [1]): 0.125 µg/mL (≈ 0.418 µM)
- MIC90 (Bacteroides fragilis [1]): 1 µg/mL (≈ 3.34 µM)
- MIC50 [2]: 0.5 µg/mL (≈ 1.67 µM)
- MIC90 [2]: 4 µg/mL (≈ 13.4 µM)
- MIC50 (Bacteroides caccae [3]): 0.5 µg/mL (≈ 1.67 µM)
- MIC90 (Bacteroides caccae [3]): 4 µg/mL (≈ 13.4 µM)
- Activity (Bacteroides fragilis [4]): 98%
- Activity (Bacteroides fragilis [5]): 2%
- Activity [6]: 4%
- Activity (Bacteroides caccae [7]): 95%
- Activity (Bacteroides caccae [8]): 4%
- Activity [9]: 95%
- Activity (Phocaeicola vulgatus): 95%
- Activity (Bacteroides ovatus [10]): 95%
- Activity (Bacteroides ovatus [11]): 4%
- MIC50 (Prevotella bivia [12]): 0.06 µg/mL (≈ 0.2 µM)
- MIC90 (Prevotella bivia [12]): 0.5 µg/mL (≈ 1.67 µM)
- MIC50 (Prevotella buccae [13]): 0.06 µg/mL (≈ 0.2 µM)
- MIC90 (Prevotella buccae [13]): 0.5 µg/mL (≈ 1.67 µM)
- MIC50 (Hoylesella oralis [14]): 0.06 µg/mL (≈ 0.2 µM)
- MIC90 (Hoylesella oralis [14]): 0.5 µg/mL (≈ 1.67 µM)
- Activity (Prevotella intermedia [15]): 100%
- Activity (Prevotella intermedia [16]): 0%
- Activity (Prevotella bivia [17]): 100%
- Activity (Prevotella bivia [18]): 0%
- Activity (Prevotella buccae [19]): 100%
- Activity (Hoylesella oralis [20]): 0%
- MIC (Fusobacterium varium): 0.02 µg/mL (≈ 0.0668 µM)
- MIC (Fusobacterium nucleatum): 0.02 µg/mL (≈ 0.0668 µM)
- MIC (Fusobacterium mortiferum): 0.02 µg/mL (≈ 0.0668 µM)
- Activity [21]: 100%
- Activity (Parvimonas micra): 0%
- MIC50 (Anaerococcus prevotii [22]): 0.06 µg/mL (≈ 0.2 µM)
- MIC90 (Anaerococcus prevotii [22]): 0.25 µg/mL (≈ 0.835 µM)
- Activity (Anaerococcus prevotii [23]): 0%
- MIC50 [24]: ≤ 0.008 µg/mL
- MIC90 [24]: 0.03 µg/mL (≈ 0.1 µM)
- Activity [25]: 100%
- Activity [26]: 0%
- MIC50 (Finegoldia magna [27]): 0.06 µg/mL (≈ 0.2 µM)
- MIC90 (Finegoldia magna [27]): 0.125 µg/mL (≈ 0.418 µM)
- Activity (Finegoldia magna [28]): 100%
- Activity (Finegoldia magna [29]): 0%
- MIC50 (Clostridioides difficile [30]): 4 µg/mL (≈ 13.4 µM)
- MIC90 (Clostridioides difficile [30]): 8 µg/mL (≈ 26.7 µM)
- Activity (Clostridioides difficile [31]): 58%
- Activity (Clostridioides difficile [32]): 8%
- Activity (Schaalia odontolytica): 100%
- MIC50 (Schaalia meyeri [33]): 0.06 µg/mL (≈ 0.2 µM)
- MIC90 (Schaalia meyeri [33]): 0.5 µg/mL (≈ 1.67 µM)
- Activity (Schaalia meyeri [34]): 100%
- Activity (Schaalia meyeri [35]): 0%
- MIC50 (Actinomyces naeslundii [36]): 0.06 µg/mL (≈ 0.2 µM)
- MIC90 (Actinomyces naeslundii [36]): 0.5 µg/mL (≈ 1.67 µM)
- Activity (Actinomyces naeslundii [37]): 100%
- Activity (Actinomyces naeslundii [38]): 0%
- MIC50 [39]: 0.06 µg/mL (≈ 0.2 µM)
- MIC90 [39]: 0.5 µg/mL (≈ 1.67 µM)
- Activity [40]: 100%
- Activity [41]: 15%
- Activity (Bifidobacterium sp.): 0%
- Activity (Eggerthella lenta): 0%
- MIC50 (Eubacterium sp.): 0.06 µg/mL (≈ 0.2 µM)
- MIC90 (Eubacterium sp.): 0.5 µg/mL (≈ 1.67 µM)
